Measurements published in ChEMBL document CHEMBL1123555, “1,2-Bis(sulfonyl)hydrazines. 3. Effects of structural modification on antineoplastic activity” (1987).

Key:
[1] = species: Mus musculus; experiment: Antitumor activity against B16 melanoma cells in mice, activity is expressed as optimal effective dose; assay type: functional
Procedure, shortened: (§1)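 Transplanted tumor in mice, given i.p. once daily for 6 consecutive days starting 24 h after implantation. Doses span 10-150 mg/kg per day as fine suspensions homogenized in a few drops of 20% aqueous Tween 80 and made up with isotonic saline. Groups of five; vehicle-injected tumor-bearing controls. %T/C = mean survival time treated/control × 100. Value is the daily dose giving maximum %T/C.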

[2] = test system: L1210; experiment: Antitumor activity against L1210 leukemia cells in mice, activity is expressed as optimal effective dose.; assay type: functional, Mus musculus; procedure, shortened: as §1
[3] = Antitumor activity against B16 melanoma cells in mice, activity is expressed as average survival time of treated/control animals x 100.; assay type: functional, Mus musculus
Procedure, shortened: (§2)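 Compound given ip as a fine suspension (homogenized in drops of 20% aqueous Tween 80, made to volume with isotonic saline) at 10-150 mg/kg per day, once daily for 6 consecutive days starting 24 h after implantation. Vehicle-injected tumor-bearing controls were included. Read-out was survival time; body-weight change over therapy was the toxicity indicator.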

[4] = Antitumor activity against mouse B16 melanoma cells, calculated as average change in body weight from onset to termination of therapy; assay type: functional
Procedure, shortened: (§3)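 Tumor-bearing mice in groups of five, dosed i.p. daily for 6 days from 24 h post-implantation with suspensions in Tween 80/isotonic saline at 10-150 mg/kg per day; vehicle controls run alongside. Mice weighed during the experiment. Average percent body-weight change from onset to termination of therapy was taken as the toxicity index, reported at the optimal-survival dose.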

[5] = species: Mus musculus; experiment: Antitumor activity against B16 melanoma cells in mice. Activity is expressed as optimal effective dose.; assay type: functional; procedure, shortened: as §1
[6] = species: Mus musculus; experiment: Antitumor activity against L1210 leukemia cells in mice, activity is expressed as optimal effective dose; assay type: functional; procedure, shortened: as §1
[7] = species: Mus musculus; experiment: Antitumor activity against L1210 leukemia cells in mice calculated as average change in body weight from onset to termination of therapy; assay type: functional; procedure, shortened: as §3
[8] = species: Mus musculus; experiment: Antitumor activity against L1210 leukemia cells in mice (activity expressed as average survival time of treated/control animals x 100); assay type: functional; procedure, shortened: as §2
[9] = species: Mus musculus; experiment: Antitumor activity against B16 melanoma cells in mice, activity is expressed as optimal effective dose.; assay type: functional; procedure, shortened: as §1
[10] = species: Mus musculus; experiment: Antitumor activity against L1210 leukemia cells in mice, activity is expressed as average survival time of treated/control animals x 100; assay type: functional; procedure, shortened: as §2

SMILES | Dose [1] [mg/kg] | Dose [2] [mg/kg] | T/C [3] [%] | Weight change [4] [%] | Dose [5] [mg/kg] | Dose [6] [mg/kg] | Weight change [7] [%] | T/C [8] [%] | Dose [9] [mg/kg] | T/C [10] [%]
Cc1ccc(S(=O)(=O)N(C)NS(=O)(=O)Cc2ccccc2)cc1 | 50 | 50 | 172 | -2.4 |  |  |  |  |  | 
Cc1ccc(S(=O)(=O)N(C)NS(=O)(=O)c2ccc(Br)cc2)cc1 |  |  |  | -5.1 | 150 | 50 | 5.6 |  |  | 
CN(NS(=O)(=O)c1ccc2ccccc2c1)S(=O)(=O)c1ccc2ccccc2c1 | 100 |  |  | 4.6 |  | 150 | -3.3 |  |  | 
CN(NS(=O)(=O)c1ccc(Br)cc1)S(=O)(=O)c1ccc(Br)cc1 | 50 |  | 160 | -3.8 |  | 150 | 1.7 |  |  | 
CN(NS(=O)(=O)c1ccc2ccccc2c1)S(=O)(=O)c1ccc(Br)cc1 | 200 |  |  | 3.7 |  | 100 | 18.3 | 123 |  | 
CN(NS(C)(=O)=O)S(C)(=O)=O | 50 |  | 278 | -7.9 |  | 25 | -15.3 | 340 |  | 
Cc1ccc(S(=O)(=O)NN(C)S(=O)(=O)c2ccc(Br)cc2)cc1 |  |  |  |  |  | 100 |  |  |  | 
COc1ccc(S(=O)(=O)N(CCCl)NS(=O)(=O)c2ccccc2)cc1 |  |  | 138 | -2.8 | 12.5 | 10 | 4.8 | 136 |  | 
CN(NS(=O)(=O)c1ccccc1)S(=O)(=O)c1ccc(Br)cc1 |  |  | 160 | 1.5 |  |  |  |  | 100 | 
CN(NS(=O)(=O)c1ccc(Br)cc1)S(C)(=O)=O | 100 |  | 235 | -11.4 |  | 40 | 6.3 | 191 |  | 
COc1ccc(S(=O)(=O)N(CCCl)NS(C)(=O)=O)cc1 |  |  | 184 | 3.8 | 10 | 10 | -10.9 |  |  | 214
COc1ccc(S(=O)(=O)NN(C)S(C)(=O)=O)cc1 | 60 | 60 | 233 | -11.9 |  |  | -13.7 | 221 |  | 
COc1ccc(S(=O)(=O)NN(C)S(=O)(=O)c2ccc(Br)cc2)cc1 | 100 |  |  | 1.3 |  | 100 | 7.8 |  |  | 
COc1ccc(S(=O)(=O)N(C)NS(=O)(=O)c2ccccc2[N+](=O)[O-])cc1 | 150 |  | 158 | 1.5 |  |  |  |  |  | 
COc1ccc(S(=O)(=O)N(C)NS(=O)(=O)c2ccc(Br)cc2)cc1 |  |  |  | -0.1 | 100 | 100 | 3.4 |  |  | 
